Source: PubChem
TMEM16A inh: inhibitors of mouse TMEM16A calcium-activated chloride channel; HEK293 TMEM16A/YFP iodide influx fluorescence, ionomycin; normalized B-score (activity score, 25-100; higher = stronger inhibition) at 10 µM; 310,000 tested, 1.2% active;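 active means ratio plate-corrected score three or more library SD toward inhibition, starting fluorescence score within five deviations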;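 further: score derived from kinetic fluorescence span divided by baseline fluorescence per well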
DNA FID counter: counter-screen for HCV NS3 helicase inhibitors: DNA intercalator displacement | 290,000 tested, 0.17% active | inhibition, % at 7.9 µM | DNA fluorescent intercalator displacement, fluorescence; in the data active means inhibition above about 37%;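 further: 0% = vehicle and 100% = reference compound; higher means more ethidium bromide displaced from hairpin DNA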
TMEM16A act: mouse TMEM16A channel activation, primary screen | HEK293 TMEM16A/YFP-H148Q/I152L, iodide quench fluorescence; hits give low values | AID 623877 | 340,000 tested, 0.3% active | B-score at 10 µM;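 active means fluorescence-ratio B-score plate-corrected deviation score at least 3 library SD below zero, with starting fluorescence score within 5 deviations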;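 further: channel opened by trigger with iodide after compound preincubation; score built on the fluorescence ratio of max minus min over baseline; more negative score means more quench and so TMEM16A activation or potentiation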
Apaf-1 inh: human Apaf-1 inhibition. O14727. reconstituted apoptosome caspase-3 activity, DEVD-Rh110 fluorescence. inhibition, % at 20 µM. 330,000 tested, 0.71% active. AID 489030; active means inhibition of at least 40% at 20 µM;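 further: plate controls were DMSO wells for no effect and DEVD-CHO caspase inhibitor wells for full effect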
Target sequence (O14727 whole entry, looked up): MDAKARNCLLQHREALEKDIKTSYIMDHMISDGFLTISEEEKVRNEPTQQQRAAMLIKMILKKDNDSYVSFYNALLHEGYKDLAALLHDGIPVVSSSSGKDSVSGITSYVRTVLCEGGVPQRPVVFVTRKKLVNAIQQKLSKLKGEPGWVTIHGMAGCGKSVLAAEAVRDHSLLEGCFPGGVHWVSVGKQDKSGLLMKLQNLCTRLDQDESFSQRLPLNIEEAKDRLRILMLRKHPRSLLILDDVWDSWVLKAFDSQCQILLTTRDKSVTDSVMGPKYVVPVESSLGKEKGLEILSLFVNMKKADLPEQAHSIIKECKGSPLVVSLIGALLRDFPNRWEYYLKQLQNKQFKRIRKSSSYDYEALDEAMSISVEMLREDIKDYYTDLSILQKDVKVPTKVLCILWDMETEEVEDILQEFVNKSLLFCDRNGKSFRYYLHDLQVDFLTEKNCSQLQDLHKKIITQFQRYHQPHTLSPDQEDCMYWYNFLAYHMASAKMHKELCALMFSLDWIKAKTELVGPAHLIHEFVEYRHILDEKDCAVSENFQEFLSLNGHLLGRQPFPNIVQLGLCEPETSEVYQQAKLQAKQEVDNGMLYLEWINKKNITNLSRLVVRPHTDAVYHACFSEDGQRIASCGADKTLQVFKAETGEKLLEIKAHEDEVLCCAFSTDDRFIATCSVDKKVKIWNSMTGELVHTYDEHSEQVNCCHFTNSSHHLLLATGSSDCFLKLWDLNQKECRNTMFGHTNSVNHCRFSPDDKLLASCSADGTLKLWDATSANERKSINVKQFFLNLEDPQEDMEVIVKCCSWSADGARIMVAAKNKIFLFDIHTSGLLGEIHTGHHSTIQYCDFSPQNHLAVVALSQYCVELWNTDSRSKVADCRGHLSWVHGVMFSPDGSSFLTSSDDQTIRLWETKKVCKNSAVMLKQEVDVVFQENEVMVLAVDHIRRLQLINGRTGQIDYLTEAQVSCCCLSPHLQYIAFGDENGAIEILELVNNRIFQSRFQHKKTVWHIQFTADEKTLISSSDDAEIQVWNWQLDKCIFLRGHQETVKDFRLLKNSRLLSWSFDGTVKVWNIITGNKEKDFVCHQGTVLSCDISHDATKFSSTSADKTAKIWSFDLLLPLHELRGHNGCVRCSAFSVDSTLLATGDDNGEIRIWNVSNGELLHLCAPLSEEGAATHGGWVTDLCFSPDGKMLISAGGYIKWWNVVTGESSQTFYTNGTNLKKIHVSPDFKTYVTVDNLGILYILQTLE
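detection = Rh110 fluorescence intensity | test system = biochemical Apaf-1 apoptosome reconstitution | also added = cytochrome c and DEVD-Rh110 substrate | schedule = 30 min plus 50 min, RT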
UBC13 polyUb: inhibitors of human UBC13 polyubiquitin chain formation; TR-FRET; 330,000 tested, 0.47% active; P61088; inhibition, % at 20 µM; AID 485273; in the data active means inhibition above about 45%, passing the limit was not always enough
* marks the source's active call; other numbers are inactive results; i = inactive; . = no result given. Shown are actives, neighbours in structure and some others; about 2.4% of the full set was active somewhere.

SMILES	TMEM16A inh	DNA FID counter	TMEM16A act	Apaf-1 inh	UBC13 polyUb
CC(=O)c1ccc(Nc2c([N+](=O)[O-])ccc3nonc23)cc1	i	-1.3	.	2.9	-51.9
CSCC[C@H](NC(=O)OC(C)(C)C)c1nnc(SCc2ccccc2)o1	i	-32.4	i	22.2	-0.4
Cn1c(=O)c(C#N)c(-c2ccc(F)cc2)c2cc(C(=O)c3cc(Cl)cc(Cl)c3O)cnc21	100*	-3.1	i	5.2	-21.9
Cc1cccn2c(=O)c3cc(C(=O)NCCN4CCOCC4)c(=N)n(CCCN4CCOCC4)c3nc12	i	78.9*	i	0.9	1.5
COc1ccc2sc(N(CCN(C)C)C(=O)c3cc(Cl)sc3Cl)nc2c1	i	3.2	-5.87*	-17.6	17.9
Cc1ccc(C(C#N)c2ccc3c(C(F)(F)F)cc(C(F)(F)F)nc3n2)cc1 (configuration not stated)	100*	2.3	i	-3.1	-91.3
CS(=O)(=O)N1CCN(c2ccc(NC(=O)C(c3ccccc3)c3ccccc3)cc2)CC1	i	-16.2	i	6.8	-2.4
O=S(=O)(c1cccc2cnccc12)N1CCNCC1	i	.	-11.7*	-4.9	-1.6
CCOc1ccc(CCNC(=O)COC(=O)c2cc(OC)c(OC)c(OC)c2)cc1OCC	i	-29.3	.	-1.9	-4.4
CCOc1ccc(-c2nnn(CC(=O)NCc3ccc(F)cc3)n2)cc1OCC	i	-0.4	i	-4.4	-3.8
Cc1sc2nc(SCC(=O)NCCO)n(C)c(=O)c2c1C	i	-5.5	i	-9.5	-7.6
C[N+](C)(CCOc1ccccc1)Cc1ccccc1 (tested in a mixture with another compound)	i	-5.2	i	7.1	-24.0
Cc1sc2cc3c(c(C(=O)c4ccccc4)[n+]2c1C)-c1cccc2cccc-3c12	100*	20.2	.	.	.
CC1CC(C)(C)NC(=S)O1 (configuration not stated)	i	-0.8	i	0.2	1.8
COc1cc2ccccc2cc1C(=O)N(CCN(C)C)c1nc2c(F)cc(F)cc2s1	25*	20.2	i	15.0	4.2
CC1=CCC2C(=O)N(c3ccc4ccccc4n3)C(=O)C2C1 (configuration not stated)	i	-5.8	i	-3.2	1.3
CCOC(=O)c1cnc2c(C)cc(C)cc2c1NCCCN1CCOCC1	i	71.5*	i	-6.4	4.2
CC(=O)Nc1ccc(S(=O)(=O)NC(C(=O)O)C(C)O)cc1 (configuration not stated)	i	2.5	i	-1.9	-3.3
O=C(c1ccccc1)c1c2c(cc3sc4ccccc4[n+]13)-c1cccc3cccc-2c13	100*	53.2*	i	.	.
CC(C)NC(=O)CC(c1ccccc1)c1cc(Br)ccc1O (configuration not stated)	i	-12.9	i	-9.3	1.9
CCCn1c(C2CCCN2c2nc(-c3cccc(Br)c3)cs2)nc2ccccc21 (configuration not stated)	i	-25.8	i	11.8	15.3
COC(=O)C1=C(C)N(Cc2ccccc2)C(=NCCCCO)N[C@H]1c1cccc(C(F)(F)F)c1	.	.	i	34.4	34.2
CCOC(=O)c1ccc2ncc(C(=O)OCC)c(NCCCN3CCOCC3)c2c1	i	18.6	i	-7.9	4.5
NC(=O)c1nsc(C(=O)N(c2ccccc2)C(C(=O)NCC2CCCO2)c2cccs2)c1N (configuration not stated)	i	-15.9	i	-11.4	39.5
N#CC1=C(N)NC(SCc2ccc(Br)cc2)=C(C#N)C12CCCCC2	100*	4.2	i	22.5	-1.2
SMILES	TMEM16A inh	DNA FID counter	TMEM16A act	Apaf-1 inh	UBC13 polyUb
Cc1ccc2c(c1)N(CC(=O)NCCC1=CCCCC1)C(=O)c1cccnc1O2	i	-42.5	i	-1.5	6.3
CCOC(=O)CSc1nnc(NC(=O)c2cccc(S(=O)(=O)N3CCCCCC3)c2)s1	25*	0.4	i	-6.2	23.1
O=C1Nc2ccccc2N2CCCC12 (configuration not stated)	i	0.7	.	77.6*	-34.6
COc1ccccc1NC(=O)CSc1nnc(-c2ccc(C)cc2)o1	i	-1.1	i	-1.6	-8.1
N#CC1=C(N)NC(SCc2ccc(Cl)cc2)=C(C#N)C12CCCCC2	100*	4.5	i	22.7	-0.3
CC/C(=N\NC(=O)c1ccc2c(c1)OCO2)C12CC3CC(CC(C3)C1)C2	i	-3.9	-6.11*	-0.5	3.9
CCCOC(=O)C1=C(C)NC2=C(C(=O)C(C(=O)OC)C(C)C2)C1c1ccc(N(CC)CC)cc1 (configuration not stated)	i	17.5	i	8.6	6.3
c1ccc([C@H]2CNCCN2CCc2cccc3ccccc23)cc1	.	.	i	55.0*	44.2
C=CCOc1ccc(CN(C)C(=O)CNC(=O)c2ccc(-c3ccccc3)cc2)cc1	25*	-20.9	i	10.0	2.4
O=C(CN(c1ccc(F)cc1)S(=O)(=O)c1ccccc1)NCCSC1CCCCC1	i	-11.0	i	0.5	-6.2
CC(C)CC(=O)NC(NC(=S)Nc1sc2c(c1C#N)CCCC2)C(Cl)(Cl)Cl (configuration not stated)	100*	-5.6	i	-214.7	-4.9
O=C(NNC(=S)NC(=O)C12CC3CC(CC(C3)C1)C2)c1ccncc1	25*	-19.6	i	-12.8	-28.7
COc1ccc2[nH]c(C)c(C(=O)CN3CCN(C/C=C/c4ccccc4)CC3)c2c1	i	38.5*	i	9.8	12.0
CCOc1cc2c(cc1O)C(=NOC)CC1C2CCC2(C)C(O)CCC12 (configuration not stated)	.	.	-6.64*	.	.
Cc1ccc(NC(=O)CSc2nc3ccccc3c(=O)n2CCCN2CCCCC2)cc1C	i	25.8	i	54.9*	18.9
Cc1cccc(C(=O)N2CCNC(=O)C2CC(=O)Nc2cccc(Cl)c2)c1 (configuration not stated)	i	-30.0	i	5.8	-4.4
COc1ccc2c(c1)[nH]c1c(N3CCN(Cc4ccc5c(c4)OCO5)CC3)ncnc12	100*	14.7	i	12.7	-1.2
Cc1ccc(C)c(N2C(=O)C3C4C=CC(CC4)C3C2=O)c1 (configuration not stated)	i	-5.2	i	-5.8	-0.3
Cc1nn(C(C)C(=O)Nc2sc3c(c2C#N)CCCC3)c(C)c1[N+](=O)[O-] (configuration not stated)	100*	-2.6	i	7.9	2.9
Clc1ccc(N=c2ssnc2Cl)cc1	100*	1.0	i	2.4	4.8
COc1ccc(S(=O)(=O)N2CCN(C(=O)c3ccco3)CC2)c(C)c1C	i	-27.7	i	-13.1	1.0
COc1ccc(-c2noc(CN(C(=O)c3ccc4c(c3)OCO4)C(C)C)n2)cc1	i	-31.0	i	19.4	-3.3
Cc1onc(-c2ccccc2)c1C(=O)NNC(=S)NC(=O)c1ccc(Br)cc1	100*	-14.6	i	.	.
Cc1ccc(C)c(NC(=S)Nc2cccc3cnccc23)c1	i	4.6	i	95.7*	-73.1
